Data as given in ChEMBL document CHEMBL4371043, “Dynamic Generation of G-Quadruplex DNA Ligands by Target-Guided Combinatorial Chemistry on a Magnetic Nanoplatform” (J Med Chem, 2019).
The source made the active and inactive calls. The rule behind the calls is not given here.

Legend:
[1] = system: Quadruplex DNA; assay: Binding affinity to 6-FAM/TAMRA labeled cMYC G-quadruplex DNA (unknown origin) in potassium cacodylate buffer assessed as change in melting temperature at 1 uM at pH 7.4 by FRET-Based DNA melting assay; format: nucleic-acid assay
Summary of the method: (§1)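 FRET melting: FAM/TAMRA dual-labelled oligos (G4: TG4AG3TG4AG3TG4A2G2; duplex: CA5T5GCA5T5G) annealed at 400 nM in 60 mM potassium cacodylate pH 7.4 (95 °C 5 min, cool 0.1 °C/min). Melting run on 200 nM oligo ± 1 μM ligand; excitation 480 nm, emission 530 nm, 37–95 °C, 30 reads per °C. ΔTm versus ligand-free DNA.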

[2] = system: dsDNA; assay: Binding affinity to 6-FAM/TAMRA labeled double stranded DNA (unknown origin) in potassium cacodylate buffer assessed as change in melting temperature at 1 uM at pH 7.4 by FRET-Based DNA melting assay; format: nucleic-acid assay; summary of the method: as §1
[3] = biological target: Quadruplex DNA; assay: Binding affinity to cMYC G-quadruplex DNA (unknown origin) in tris-KCL buffer by fluorimetric titration assay; format: nucleic-acid assay
Summary of the method: (§2)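 Fluorimetric titration: unlabelled pre-folded G4 (TG4AG3TG4AG3TG4A2G2) or duplex (CA5T5GCA5T5G) DNA added stepwise to 0.25 μM ligand in filtered, degassed 100 mM Tris·KCl pH 7.4; 25 °C, 1 cm quartz cuvette, excitation 300 nm. Apparent Kd from fitting emission intensity against [DNA] to a one-site Hill equation.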

[4] = biological target: dsDNA; assay: Binding affinity to double stranded DNA (unknown origin) in tris-KCL buffer by fluorimetric titration assay; format: nucleic-acid assay; summary of the method: as §2
[5] = biological target: Quadruplex DNA; assay: Displacement thiazole orange from cMYC G-quadruplex DNA (unknown origin) in tris-KCL buffer after 30 mins by FID assay; format: nucleic-acid assay
Summary of the method: (§3)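 Thiazole orange displacement: pre-folded G4 or duplex DNA (0.25 μM) with TO (0.50 μM) in 100 mM Tris–KCl pH 7.4, 30 min rt; compound added stepwise, 3 min equilibration each, spectra excited at 501 nm. Percent TO displaced = 100 − (FA×100/FA0) from emission area; DC50 read from displacement-versus-concentration plot.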

[6] = biological target: dsDNA; assay: Displacement thiazole orange from double stranded DNA (unknown origin) in tris-KCL buffer after 30 mins by FID assay; format: nucleic-acid assay; summary of the method: as §3
[7] = system: HeLa; assay: Cytotoxicity against human HeLa cells assessed as reduction in cell viability after 24 hrs by XTT assay; format: functional, cell-based
Summary of the method: (§4)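 XTT viability: HeLa (DMEM), A549 (Ham's F12K) or NKE (glutamine-supplemented RPMI 1640), all with 10% FBS, 37 °C, 5% CO2; 10^4–10^5 cells/well exposed to 0–50 μM compound for 24 h, in triplicate. XTT/PMS added 2 h at 37 °C; absorbance 450 nm; viability as percent of untreated control.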

[8] = system: A549; assay: Cytotoxicity against human A549 cells assessed as reduction in cell viability after 24 hrs by XTT assay; format: functional, cell-based; conditions: A549, 24 h; summary of the method: as §4
[9] = Cytotoxicity against human NKE cells assessed as reduction in cell viability after 24 hrs by XTT assay; format: cell-based; summary of the method: as §4
[10] = system: Quadruplex DNA; assay: Binding affinity to cMYC G-quadruplex DNA G to A mutant promoter sequence (unknown origin) transfected in human Hela cells assessed as reduction in c-MYC promoter-linked expression at 1.5 uM incubated for 36 hrs by dual-luciferase reporter gene assay relative to control; format: cell-based; conditions: in the assay text read “wild-type promoter sequence” for “G to A mutant promoter sequence”
Summary of the method: (§5)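 Dual luciferase in HeLa: 0.2 μg c-MYC Del4 firefly reporter (wild-type or G-to-A mutant G-rich region) co-transfected with 30 ng pRL-TK Renilla control, Lipofectamine 2000, serum-free DMEM; after 8 h switched to complete medium with ligand at 1 or 1.5 μM. Lysed at 36 h; firefly activity normalised to Renilla.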

[11] = system: Quadruplex DNA; assay: Binding affinity to cMYC G-quadruplex DNA (unknown origin) assessed as reduction in fluorescence intensity at 0.25 uM by fluorimetric titration relative to control; format: nucleic-acid assay; summary of the method: as §2
[12] = system: dsDNA; assay: Binding affinity to double stranded DNA (unknown origin) assessed as reduction in fluorescence intensity at 0.25 uM by fluorimetric titration relative to control; format: nucleic-acid assay; summary of the method: as §2
[13] = system: Quadruplex DNA; assay: Binding affinity to cMYC G-quadruplex DNA G to A mutant promoter sequence (unknown origin) transfected in human Hela cells assessed as reduction in c-MYC promoter-linked expression at 1 to 1.5 uM incubated for 36 hrs by dual-luciferase reporter gene assay relative to control; format: cell-based; summary of the method: as §5
[14] = system: Quadruplex DNA; assay: Binding affinity to 6-FAM/TAMRA labeled cMYC G-quadruplex DNA (unknown origin) in potassium cacodylate buffer assessed as change in melting temperature at 1 uM at pH 7.4 in presence of 1 to 200 equiv calf thymus DNA by FRET-Based DNA melting assay; format: nucleic-acid assay
Summary of the method: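 Competition FRET melting: 0.2 μM FAM/TAMRA-labelled c-MYC G4 oligo with 1 μM ligand plus unlabelled calf-thymus duplex DNA at 1–200 equivalents of G4; ΔTm followed (excitation 480 nm, emission 530 nm, 37–95 °C ramp).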

[15] = system: Quadruplex DNA; assay: Effect on native parallel topology of cMYC G-quadruplex DNA (unknown origin) assessed as formation of positive band at 260 nm up to 10 equiv concentration by CD spectroscopy; format: nucleic-acid assay
[16] = system: Quadruplex DNA; assay: Effect on native parallel topology of cMYC G-quadruplex DNA (unknown origin) assessed as formation of negative band at 240 nm up to 10 equiv concentration by CD spectroscopy; format: nucleic-acid assay
[17] = system: Quadruplex DNA; assay: Binding affinity to cMYC G-quadruplex DNA (unknown origin) assessed as increase in emission intensity at 0.25 uM in presence of increasing concentration of DNA by fluorimetric titration relative to control; format: nucleic-acid assay; summary of the method: as §2
[18] = system: dsDNA; assay: Binding affinity to double stranded DNA (unknown origin) assessed as increase in emission intensity at 0.25 uM by fluorimetric titration relative to control; format: nucleic-acid assay; summary of the method: as §2
[19] = system: Quadruplex DNA; assay: Binding affinity to wild type cMYC G-quadruplex DNA promoter sequence (unknown origin) transfected in human Hela cells assessed as reduction in c-MYC promoter-linked expression at 1 uM incubated for 36 hrs by dual-luciferase reporter gene assay relative to control; format: cell-based; summary of the method: as §5
[20] = system: Quadruplex DNA; assay: Binding affinity to wild type cMYC G-quadruplex DNA promoter sequence (unknown origin) transfected in human Hela cells assessed as reduction in c-MYC promoter-linked expression at 1.5 uM incubated for 36 hrs by dual-luciferase reporter gene assay relative to control; format: cell-based; summary of the method: as §5
[21] = system: Quadruplex DNA; assay: Binding affinity to cMYC G-quadruplex DNA in human HeLa cells assessed as reduction in cMYC protein expression after 24 hrs by Western blot analysis; format: cell-based
Summary of the method: (§6)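 Western blot, HeLa: 24 h ligand exposure at 1.0, 1.5 or 2.0 μM; lysis in 20 mM Tris/100 mM NaCl/1 mM EDTA/0.5% Triton X-100, protein by Folin-Lowry; 70 μg on 12% SDS-PAGE, nitrocellulose, 4% BSA block; rabbit anti-c-MYC and mouse anti-GAPDH overnight at 4 °C, HRP secondaries 2 h; bands quantified densitometrically.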

[22] = system: Quadruplex DNA; assay: Binding affinity to cMYC G-quadruplex DNA in human HeLa cells assessed as reduction in cMYC protein expression at 1 uM after 24 hrs by Western blot analysis relative to control; format: cell-based; summary of the method: as §6
[23] = system: Quadruplex DNA; assay: Binding affinity to cMYC G-quadruplex DNA in human HeLa cells assessed as reduction in cMYC protein expression at 1.5 uM after 24 hrs by Western blot analysis relative to control; format: cell-based; summary of the method: as §6
[24] = system: Quadruplex DNA; assay: Binding affinity to cMYC G-quadruplex DNA in human HeLa cells assessed as reduction in cMYC protein expression at 2 uM after 24 hrs by Western blot analysis relative to control; format: cell-based; summary of the method: as §6
[25] = Drug level in human HeLa cell nucleus at 0.5 uM measured after overnight incubation by NucRed647-staining based confocal microscopy; format: ADME, subcellular
Summary of the method: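 Confocal: HeLa on coverslips treated overnight with 0.5 μM ligand, fixed 12 min in 1:1 acetone/methanol at −20 °C, nuclei stained with NucRed 647 Live 10 min in the dark; ligand localisation imaged by confocal laser scanning.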

[26] = system: Quadruplex DNA; assay: Binding affinity to cMYC G-quadruplex DNA in human HeLa cells assessed as induction of DNA damage by measuring increase in gammaH2AX foci at 1 to 2 uM measured after overnight incubation by alexafluor-647-based flow cytometry; format: cell-based
Summary of the method: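 γH2AX flow cytometry: HeLa treated overnight with 1 or 2 μM ligand, trypsinised, fixed in 1% paraformaldehyde 30 min rt, permeabilised with 0.03% saponin 20 min, then stained 3 h with Alexa Fluor 647 anti-γH2AX (1:100 in PBS + 0.1% FBS).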

[27] = system: Quadruplex DNA; assay: Binding affinity to cMYC G-quadruplex DNA (unknown origin) assessed as induction of red shift at 0.25 uM in presence of increasing concentration of DNA by fluorimetric titration relative to control; format: nucleic-acid assay; summary of the method: as §2
[28] = system: HeLa; assay: Effect on GAPDH protein expression in human HeLa cells at 1 to 2 uM after 24 hrs by Western blot analysis relative to control; format: ADME, cell-based; summary of the method: as §6

COc1ccc(-c2ccc3c(c2)c2cc(CNCCCN(C)C)ccc2n3CCCN(C)C)cc1
ΔTm [1]: 5.3 °C
ΔTm [2]: 7.2 °C

COc1ccc(-c2ccc3c(c2)c2cc(CNc4ccc(O)cc4)ccc2n3CCCN(C)C)cc1
ΔTm [1]: 0.7 °C
ΔTm [2]: 1.9 °C

CCCCNCc1ccc2c(c1)c1cc(-c3ccc(OC)cc3)ccc1n2CCCN(C)C
Kd [3]: 5.72 µM
ΔTm [1]: 13.6 °C
ΔTm [2]: 9.5 °C
Kd [4]: 6.63 µM
DC50 [5]: 8.01 µM
DC50 [6]: > 30 µM
IC50 [7]: 2 µM
IC50 [8]: 4.3 µM
IC50 [9]: > 50 µM
inhibition [10]: 14%

C#CCNCc1ccc2c(c1)c1cc(-c3ccc(OC)cc3)ccc1n2CCCN(C)C
Kd [3]: 7.17 µM
ΔTm [1]: 11.8 °C
ΔTm [2]: 8.5 °C
Kd [4]: 7.03 µM
DC50 [5]: > 25 µM
DC50 [6]: > 30 µM
IC50 [7]: 11.5 µM
IC50 [8]: > 25 µM
IC50 [9]: > 50 µM
fold change (FC) [11]: 1.5
fold change (FC) [12]: 1.5
Activity [13]: inactive

COc1ccc(-c2ccc3c(c2)c2cc(CNc4ccc(C#CCN(C)C)cc4)ccc2n3CCCN(C)C)cc1
ΔTm [1]: 5 °C
ΔTm [2]: 3.79 °C

COc1ccc(-c2ccc3c(c2)c2cc(CNc4ccc([N+](=O)[O-])cc4)ccc2n3CCCN(C)C)cc1
ΔTm [1]: 3.4 °C
ΔTm [2]: 2.4 °C

COc1ccc(-c2ccc3c(c2)c2cc(CNc4ccc(OCCCN(C)C)cc4)ccc2n3CCCN(C)C)cc1
Kd [3]: 1.08 µM
ΔTm [1]: 23.4 °C
ΔTm [2]: 0.58 °C
Activity [14]: Active
Activity [15]: inactive
Activity [16]: inactive
fold change (FC) [17]: 4.4
Activity [18]: inactive
DC50 [5]: 2.25 µM
DC50 [6]: > 30 µM
IC50 [7]: 2.5 µM
IC50 [8]: 6.4 µM
IC50 [9]: > 50 µM
inhibition [19]: 31%
inhibition [20]: 45%
inhibition [21]: Dose-dependent effect
inhibition [22]: 27%
inhibition [23]: 57%
inhibition [24]: 65%
Drug uptake [25]: Active
Activity [26]: Active
Activity [27]: Active
Activity [13]: inactive
Activity [28]: Non-Toxic

COc1ccc(-c2ccc3c(c2)c2cc(CNC4CC4)ccc2n3CCCN(C)C)cc1
ΔTm [1]: 3.5 °C
ΔTm [2]: 1.1 °C

COc1ccc(-c2ccc3c(c2)c2cc(CNc4ccc(Br)cc4C)ccc2n3CCCN(C)C)cc1
ΔTm [1]: 3.3 °C
ΔTm [2]: 0.44 °C

COc1ccc(-c2ccc3c(c2)c2cc(CNc4nccs4)ccc2n3CCCN(C)C)cc1
ΔTm [1]: 3.2 °C
ΔTm [2]: 1.15 °C
